Measurements from ChEMBL document CHEMBL2424608, “Discovery of novel N-substituted carbazoles as neuroprotective agents with potent anti-oxidative activity” (Eur J Med Chem, 2013).

Experiments:
Type in all cases: functional
[1] = system: HT-22; test: Neuroprotective activity against mouse HT22 cells assessed as inhibition of HCA-induced cell injury pretreated at 30 uM for 30 mins measured after 24 hrs by MTT assay
In short: (§1)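 HT22 mouse hippocampal cells in DMEM/10% FBS at 37 °C, 5% CO2, seeded at 4000 cells/well. Compound (30 mM DMSO stock, diluted in medium) added 30 min before glutamate (2 mM) or HCA (500 µM), then 24 h exposure. Controls get vehicle. Viability by MTT (500 µg/mL, 1 h, 37 °C), DMSO solubilisation, A570 relative to control = 100%. n = 6.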

[2] = system: HT-22; test: Neuroprotective activity against mouse HT22 cells assessed as inhibition of HCA-induced cell injury pretreated at 3 uM for 30 mins measured after 24 hrs by MTT assay; in short: as §1
[3] = system: HT-22; test: Neuroprotective activity against mouse HT22 cells assessed as inhibition of HCA-induced cell injury pretreated at 10 uM for 30 mins measured after 24 hrs by MTT assay; in short: as §1
[4] = system: HT-22; test: Neuroprotective activity against mouse HT22 cells assessed as inhibition of glutamate-induced cell injury pretreated at 30 uM for 30 mins measured after 24 hrs by MTT assay; in short: as §1
[5] = system: HT-22; test: Neuroprotective activity against mouse HT22 cells assessed as inhibition of glutamate-induced cell injury pretreated at 10 uM for 30 mins measured after 24 hrs by MTT assay; in short: as §1
[6] = system: HT-22; test: Neuroprotective activity against mouse HT22 cells assessed as inhibition of glutamate-induced cell injury pretreated at 3 uM for 30 mins measured after 24 hrs by MTT assay; in short: as §1

Compound | inhibition at 30 µM [1] [%] | inhibition at 3 µM [2] [%] | inhibition at 10 µM [3] [%] | inhibition at 30 µM [4] [%] | inhibition at 10 µM [5] [%] | inhibition at 3 µM [6] [%]
FC(F)(F)c1ccc(-n2c3ccccc3c3ccccc32)cc1 | 80 | 0 | 10 | 68 | 14 | 0
Cc1ccc(S(=O)(=O)n2c3ccccc3c3ccc(C(F)(F)F)cc32)cc1 | 38 | 0 | 6 | 42 | 10 | 0
COc1ccc2c(c1)c1ccccc1n2-c1ccc(C(C)(C)C)cc1 | 0 | 0 | 0 | 0 | 0 | 0
c1ccc2c(c1)c1ccccc1n2C1CCCCC1 | 10 | 7 | 8 | 20 | 8 | 3
Cc1ccc(-n2c3ccccc3c3ccccc32)cc1 | 0 | 0 | 0 | 0 | 0 | 0
COc1ccc(-n2c3ccccc3c3ccccc32)cc1 | 71 | 0 | 32 | 59 | 25 | 3
Cc1ccc(S(=O)(=O)n2c3ccccc3c3ccccc32)cc1 | 34 | 4 | 13 | 47 | 10 | 0
OCCCCn1c2ccccc2c2ccccc21 | 12 | 0 | 1 | 4 | 1 | 0
CC(C)(C)c1ccc(-n2c3ccccc3c3ccccc32)cc1 | 63 | 2 | 30 | 70 | 35 | 0
Clc1ccc(-n2c3ccccc3c3ccccc32)cc1 | 40 | 0 | 0 | 20 | 0 | 0
Cc1ccc(S(=O)(=O)n2c3ccccc3c3ccc(-c4ccccc4)cc32)cc1 | 30 | 11 | 18 | 30 | 19 | 12
Cc1ccc(S(=O)(=O)n2c3ccccc3c3ccc4ccccc4c32)cc1 | 30 | 18 | 30 | 26 | 16 | 4
Cc1ccc(-n2c3ccccc3c3ccc4ccccc4c32)cc1 | 0 | 0 | 0 | 0 | 0 | 0
COc1ccc2c3ccccc3n(S(=O)(=O)c3ccc(C)cc3)c2c1 | 0 | 0 | 0 | 4 | 2 | 0.8
